According to article PMC3979583 (ACS medicinal chemistry letters, 2013):
Where two headings read alike, the source gives them in different places.

How the values were obtained:
Format in all cases: cell-based
human CB2 receptors = human CB2 receptors (Homo sapiens, UniProt P34972)
[1] = system: osteoclast (OCL) formation; assay: osteoclast; conditions: mouse bone marrow mononuclear cells, RANKL plus MCSF
Method in brief: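 Test compound was given at concentrations including 0.1, 1 and 5 μM, alongside a vehicle control. The read-out was inhibition of osteoclastogenesis, expressed as percent suppression of osteoclast formation. Each experiment was run in triplicate, and data were reported as means ± standard deviation.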

cytotoxicity assay = conditions: 5 μM

Sequence of human CB2 receptors (P34972 whole entry): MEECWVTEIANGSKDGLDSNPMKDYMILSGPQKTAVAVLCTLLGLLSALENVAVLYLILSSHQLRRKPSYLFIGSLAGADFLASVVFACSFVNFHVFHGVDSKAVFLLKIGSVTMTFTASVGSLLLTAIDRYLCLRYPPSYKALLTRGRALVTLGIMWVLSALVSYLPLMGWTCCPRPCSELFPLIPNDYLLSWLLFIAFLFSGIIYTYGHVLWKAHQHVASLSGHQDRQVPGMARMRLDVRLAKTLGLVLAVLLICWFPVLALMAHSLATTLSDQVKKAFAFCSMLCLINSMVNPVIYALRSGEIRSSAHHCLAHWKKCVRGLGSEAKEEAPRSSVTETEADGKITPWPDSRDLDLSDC

| Structure (SMILES) | functional behaviour at CB2 receptor (human CB2 receptors) | inhibition of osteoclastogenesis (in words) [1] | cytotoxic effects (cytotoxicity assay) | functional behaviour at CB2 receptor (human CB2 receptors; based on LANCE signal change) |
| --- | --- | --- | --- | --- |
| CCN(CC)c1ccc(CN(c2ccccc2)S(=O)(=O)c2ccc(C)cc2)cc1 [Compound 34] | behaved as CB2 receptor inverse agonists | great inhibition of osteoclastogenesis | without showing any cytotoxic effects | – |
| CCN(CC)c1ccc(CN(c2ccccc2)S(=O)(=O)c2ccc(OC)cc2)cc1 [Compound 39] | – | great inhibition of osteoclastogenesis | – | behaved as CB2 receptor inverse agonists |
| CCN(CC)c1ccc(CN(c2ncc(C)s2)S(=O)(=O)c2ccc(OC)cc2)cc1 [Compound 45] | – | great inhibition of osteoclastogenesis | – | behaved as CB2 receptor inverse agonists |
| COc1ccc(S(=O)(=O)N(Cc2ccc(N3CCCCC3)cc2)c2ccccc2)cc1 [Compound 47] | – | – | – | behaved as CB2 receptor inverse agonists |
